# High-throughput results deposited in PubChem BioAssay by several laboratories.
# A selection: hits, their analogues and other compounds. The true share with any hit is near 4.7%.
# RGS4 act: RGS4 potentiators or activators, primary screen, cell-based, HEK293 M3R inducible RGS4, calcium flux; 310,000 tested, 0.92% active; carbachol calcium flux Fluo4; stronger effect = lower value; B-score at 10 µM;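 active = B-score of the integrated calcium signal more than 4 SD below the library mean, with starting fluorescence not abnormally high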;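 note: negative B-score means reduced calcium response which marks RGS4 activation or potentiation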
#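 Material: M3R-expressing HEK293 line, RGS4 induced by doxycycline | Schedule: Overnight RGS4 induction, 30 min dye load 37 °C, 20 min compound RT | Measured by: Fluo4 fluorescence kinetic imaging of calcium | Read-out: Integrated calcium ratio converted to B score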
# MrgX1 ag: agonists of human MrgX1 receptor, primary screen, HEK293 cells, Fluo-4 calcium flux; Mas-related G-protein coupled receptor member X1 (Homo sapiens), Q96LB2; Fluo-4 calcium fluorescence, agonist mode; stronger effect = higher value; B-score at 10 µM; 310,000 tested, 0.44% active;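 active = calcium response B-score plate-corrected fluorescence ratio at least 3 library SD, with starting fluorescence B-score inside 5 SD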
# Target sequence (Q96LB2 whole entry, looked up): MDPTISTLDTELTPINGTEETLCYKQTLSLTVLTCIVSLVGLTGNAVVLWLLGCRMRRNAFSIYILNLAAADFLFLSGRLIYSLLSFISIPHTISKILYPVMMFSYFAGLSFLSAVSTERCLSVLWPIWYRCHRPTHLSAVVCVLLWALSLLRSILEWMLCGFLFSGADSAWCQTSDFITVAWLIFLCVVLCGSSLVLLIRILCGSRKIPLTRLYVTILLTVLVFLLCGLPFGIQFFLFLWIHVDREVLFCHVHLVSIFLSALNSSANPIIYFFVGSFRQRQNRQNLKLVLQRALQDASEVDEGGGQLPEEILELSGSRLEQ
#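 Test system: HEK293 cells stably expressing human MrgX1 receptor; amount: 15,000 cells per well; doses: compound delivered in addition one of three; times: overnight plating before 1 h dye loading; detection: Fluo-4 NW calcium-flux fluorescence, kinetic read; read-out basis: B-scored fluorescence response ratio; controls: positive and negative controls per plate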
# RGS4 inh: RGS4 inhibitors, primary screen, cell-based, HEK293 M3R inducible RGS4, calcium flux; B-score at 10 µM; 310,000 tested, 0.45% active; Fluo-4 calcium flux; stronger effect = higher value; triggered by carbachol at its EC20; Regulator of G-protein signaling 4 (Homo sapiens), P49798; AID 463165, 2010;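 active = B-score, a plate-corrected calcium signal, over three deviations above library mean, with baseline fluorescence within five deviations of library mean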;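 note: RGS4 expression induced by doxycycline in cells with stable M3 receptor; B-score is computed from the integrated fluorescence ratio over baseline after carbachol; higher B-score means a larger calcium signal and so more RGS4 inhibition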
# Target sequence (P49798 whole entry, looked up): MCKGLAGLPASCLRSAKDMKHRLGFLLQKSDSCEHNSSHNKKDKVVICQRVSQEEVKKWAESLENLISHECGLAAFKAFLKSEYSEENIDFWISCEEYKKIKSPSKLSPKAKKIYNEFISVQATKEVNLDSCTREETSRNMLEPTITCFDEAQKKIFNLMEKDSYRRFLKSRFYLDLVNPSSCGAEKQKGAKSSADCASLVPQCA
# MrgX1 antag: antagonists of human MrgX1 receptor, primary screen, HEK293 cells, Fluo-4 calcium flux | Mas-related G-protein coupled receptor member X1 (Homo sapiens), Q96LB2 | BAM8-22 antagonism; stronger effect = lower value | B-score at 10 µM | 310,000 tested, 1.3% active | AID 588676, 2011;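 active = calcium-response B-score plate-corrected more than 3 library SD below zero, starting fluorescence within 5 deviations, no agonist response on first addition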;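 note: peak minus trough fluorescence over baseline after final BAM8-22 challenge near maximal dose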
# MrgX1 allo act: positive allosteric modulators of MrgX1, primary screen, HEK293 cells, Fluo-4 calcium flux. 310,000 tested, 0.63% active. Mas-related G-protein coupled receptor member X1 (Homo sapiens), Q96LB2. B-score at 10 µM. FDSS; stronger effect = higher value;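 active = plate-corrected calcium response at least 3 library SD above typical, normal starting fluorescence, not activating the receptor alone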;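 note: compound read alongside a low EC10 to EC30 dose of BAM8-22 agonist; peak minus trough fluorescence over baseline measured at the second addition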
# KCC2 mod: KCC2 cotransporter modulators, thallium flux, primary screen, cell-based, HEK293 KCC2, FluoZin-2 fluorescence, MLSMR; Solute carrier family 12 member 5 (Homo sapiens), Q9H2X9; KCC2 cells, thallium flux FluoZin-2 fluorescence; B-score of Tl+ flux slope (higher = more flux/activation; lower = inhibition) at 10 µM; 190,000 tested, 2.2% active;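 active = thallium flux slope and its plate-corrected score both differing from the plate sample mean at a set confidence after two filtering rounds, in either direction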;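 note: slope of fluorescence scaled to starting intensity during 10 to 20 s after thallium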
# MrgX1 allo conf: MrgX1 positive allosteric modulators, duplicate retest, confirmation, HEK293 cells, Fluo-4 calcium flux; shares compounds with MrgX1 allo act; Fluo-4 calcium fluorescence, FDSS; activation (ratio percentage), % at 10 µM; 1,200 tested, 13% active; AID 602413, 2012;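 active = ratio at least 3 SD above the weak peptide control, stable starting fluorescence, no direct agonism earlier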;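 note: compound followed by low BAM8-22 agonist challenge near EC20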
# HEK293 Ca flux: nonspecific calcium signal in parental HEK293, confirmation, counter-screen for MrgX1 antagonist project, parental HEK293 cells, Fluo-4 calcium flux; shares compounds with MrgX1 antag; Fluo-4 calcium fluorescence, FDSS; fluorescence ratio F(max-min)/F0 at 10 µM; 4,000 tested, 2% active; AID 624111, 2012;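 active = duplicate-averaged calcium fluorescence ratio at least three times the standard deviation of buffer wells, a nonspecific response in parental cells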
# HEK293 Ca counter: calcium response in parental HEK293 cells, primary screen, counter-screen for MrgX1 allosteric activator project, cell-based, Fluo-4 calcium flux, duplicate; Fluo-4 fluorescence ratio; stronger effect = higher value; 4,000 tested, 0.4% active; fluorescence ratio F(max-min)/F0 at 10 µM; AID 624114, 2012; shares compounds with MrgX1 antag;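 active = calcium fluorescence ratio, averaged over duplicates, at least 3 SD of the buffer-well ratio, meaning a nonspecific response in receptor-free cells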;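 note: untransfected parental HEK293 lacking MrgX1 used as counterscreen for MrgX1 allosteric activators; fluorescence change taken during the second addition on a kinetic imager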
# HEK293 Ca cntr2: calcium response in parental HEK293 cells, primary screen, counter-screen for MrgX1 agonist project, cell-based, Fluo-4 calcium flux, duplicate, agonist mode; shares compounds with MrgX1 antag; Fluo-4 calcium fluorescence (FDSS); stronger effect = higher value; 4,000 tested, 8.7% active; fluorescence ratio F(max-min)/F0 at 10 µM;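 active = calcium fluorescence ratio at least three times the spread of buffer wells, meaning a non-specific response in parental cells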
# An asterisk follows results filed as active; i = inactive; · = no result given.
SMILES,RGS4 act,MrgX1 ag,RGS4 inh,MrgX1 antag,MrgX1 allo act,KCC2 mod,MrgX1 allo conf,HEK293 Ca flux,HEK293 Ca counter,HEK293 Ca cntr2
CCCCc1cc(=O)oc2cc(OCC(=O)NCc3ccccn3)c(Cl)cc12,i,i,i,i,i,·,·,·,·,·
O=C(CSc1nc(-c2ccccc2)nc2c1Cc1ccccc1O2)Nc1ccc(C(=O)O)cc1,·,·,·,·,·,-0.85,·,·,·,·
COc1ccc(C(C)C)cc1S(=O)(=O)N1CCN(c2ccccc2)CC1,i,i,i,i,15*,-1.5,i,i,i,i
O=C(NC1CCCCC1)C(c1ccncc1)N(C(=O)c1csnn1)c1ccc(F)cc1 (centres undefined),i,i,i,i,i,·,·,·,·,·
C=CCn1c(SCC(=O)Nc2sccc2C(N)=O)nc2sc(CC)cc2c1=O,i,i,i,i,i,·,·,·,·,·
O=C(Nc1ccccc1O)c1cccc(S(=O)(=O)Nc2ccccc2O)c1,i,i,i,i,i,·,·,·,·,·
CCn1c(=O)n(CCc2ccccc2)c(=O)c2c3c(sc21)CCCC3,i,i,i,i,i,0.89,·,·,·,·
CSc1cccc(NS(=O)(=O)c2cn(C)cn2)c1,i,i,i,i,12*,·,i,i,i,i
O=C(c1ccc(COc2ccc3c(c2)CCC3)o1)N1CCN(c2ccccc2)CC1,i,i,i,i,7.7*,·,i,i,i,i
Cc1nnc(NC(=O)c2ccc(S(=O)(=O)N3CCOCC3)cc2)s1,i,i,i,i,9.8*,0.071,i,i,i,i
NC(=O)c1cc(S(=O)(=O)Nc2ccc(OC(F)(F)F)cc2)cs1,i,i,i,i,i,·,·,·,·,·
COC(=O)CNC(=O)CSc1nc2sc(-c3ccccc3)cc2c(=O)n1-c1ccccc1,i,i,i,i,11*,·,i,i,i,i
CCCC(=O)Nc1ccc(C(=O)NNC(=S)NC(=O)c2cccs2)cc1,i,i,i,i,i,-0.35,·,·,·,·
O=C(COC(=O)c1cc(=O)[nH]c2ccccc12)NC1CCCCCCC1,i,i,i,i,9.7*,-0.83,i,i,i,i
CCC(C)[C@H](NC(=O)[C@@H]1CSC2c3ccccc3C(=O)N21)C(=O)NCc1ccco1 (some centres undefined),i,i,i,i,i,·,·,·,·,·
CCCN(c1ccc(C(=O)OC)cc1)S(=O)(=O)c1ccccc1,i,i,i,i,9.8*,-0.44,i,i,i,i
